“Also recorded” adds a separate entry of the source. Like-named read-outs stand apart in the source and are kept apart here. One block for each compound: values may come before it.
Assays:
[1] = cited from earlier work
serum TG levels = settings: IPE 4 g/day, MARINE and ANCHOR studies; cited from earlier work
CYP2C9 = settings: IPE 4 g/day; cited from earlier work
Safety assessments = assay type: in vivo, human (healthy adult subjects); settings: healthy subjects
In short: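 Open-label single-centre phase I crossover, healthy adults. Oral H+/K+ ATPase inhibitor 40-mg delayed-release capsule once daily, 1 h before breakfast, days 1–7 and 19–25. Omega-3 ethyl ester 4 g/day as two 1-g capsules twice daily with or after meals, days 12–29. Monitored adverse events, chemistry, hematology, urinalysis, blood pressure, heart rate, respiratory rate, oral temperature and physical examinations.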

CYP3A4 = settings: IPE 4 g/day; cited from earlier work
[2] = molecular target: cytochrome P450 (CYP) 2C19 (Homo sapiens, UniProt P33261); test: Drug-drug interaction of IPE with omeprazole, a CYP2C19 substrate; assay type: in vivo, human (healthy adult subjects); settings: IPE 4 g/day at steady state, omeprazole 40 mg/day
CYP2C8 = settings: IPE 4 g/day; cited from earlier work
[3] = assay type: in vivo, human (healthy adult subjects); settings: for K el: omeprazole 40 mg/day, mean (SD), n = 28
[4] = healthy subjects; cited from earlier work

Sequence of cytochrome P450 (CYP) 2C19 (P33261 whole entry): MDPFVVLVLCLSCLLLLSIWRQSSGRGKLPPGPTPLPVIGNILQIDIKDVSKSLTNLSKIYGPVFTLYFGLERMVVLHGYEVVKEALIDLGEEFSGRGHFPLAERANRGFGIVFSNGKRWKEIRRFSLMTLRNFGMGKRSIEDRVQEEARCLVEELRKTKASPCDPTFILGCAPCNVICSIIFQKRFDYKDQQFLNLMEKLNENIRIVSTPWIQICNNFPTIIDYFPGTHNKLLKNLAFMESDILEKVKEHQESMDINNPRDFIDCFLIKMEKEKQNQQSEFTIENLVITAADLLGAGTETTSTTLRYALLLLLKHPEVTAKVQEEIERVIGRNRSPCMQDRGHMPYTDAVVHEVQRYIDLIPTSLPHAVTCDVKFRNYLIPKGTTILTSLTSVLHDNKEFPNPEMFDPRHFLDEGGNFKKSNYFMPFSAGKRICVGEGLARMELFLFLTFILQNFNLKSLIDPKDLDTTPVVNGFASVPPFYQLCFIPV

SMILES: CC/C=C\C/C=C\C/C=C\C/C=C\C/C=C\CCCC(=O)O [EPA, eicosapentaenoic acid]
Unesterified fraction of total EPA in plasma [1]: < 1%
Time to peak plasma concentrations of EPA ([1]; following oral dosing of IPE): approximately 5 h

SMILES: CC/C=C\C/C=C\C/C=C\C/C=C\C/C=C\CCCC(=O)OCC [IPE, eicosapentaenoic acid ethyl ester]
Effect on LDL-C levels (serum TG levels): without significantly increasing
Effect on serum TG levels (serum TG levels): significantly reduce
Effect of IPE on AUC or C max of warfarin (CYP2C9 substrate) (CYP2C9): did not display a significant effect
Safety and tolerability of co-administration of IPE with omeprazole (Safety assessments; IPE 4 g/day with omeprazole 40 mg/day): safe and well tolerated
Effect of IPE on AUC or C max of atorvastatin (CYP3A4 substrate) (CYP3A4): did not display a significant effect
Effect of IPE on AUC0–24 and C max of omeprazole (CYP2C19 substrate) [2]: did not significantly change; also recorded: did not inhibit
Effect of IPE on AUC or C max of rosiglitazone (CYP2C8 substrate) (CYP2C8): did not display a significant effect

AUC(0-t) ([3]; human, plasma, po, 40 mg/day): 3610 ng·h/mL
K el ([3]; with icosapent ethyl 4 g/day (day 25)): 0.62 (0.26) L/h
K el ([3]; without IPE (day 7)): 0.56 (0.22) L/h
SMILES: COc1ccc2[nH]c([S+]([O-])Cc3ncc(C)c(OC)c3C)nc2c1 (centres unmarked) [Omeprazole]
Tolerability of omeprazole alone (Safety assessments; omeprazole 40 mg/day): well tolerated
Elimination half-life [4]: 30 to 60 min
